Test results as given in ChEMBL document CHEMBL1124366, “Synthesis and biological properties of N63-carboxamides of teicoplanin antibiotics. Structure-activity relationships” (J Med Chem, 1989).
In brackets after ≈: the same amount, converted by molar mass.

Key:
Type in all cases: functional
[1] = system: Staphylococcus epidermidis; assay: In vitro minimum inhibitory concentration against Staphylococcus epidermis ATCC 12228
[2] = system: Staphylococcus haemolyticus; assay: In vitro minimum inhibitory concentration against Staphylococcus hemolyticus 602 cell line; conditions: strain 602
Staphylococcus aureus = assay: In vitro minimum inhibitory concentration against Staphylococcus aureus Tour
Enterococcus faecalis = assay: In vitro minimum inhibitory concentration against Streptococcus faecalis ATCC 7080
Streptococcus pyogenes [3] = assay: Subcutaneously administration into mice infected with Streptococcus pyogenes C 203; conditions: sc
Method in brief: (§1)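 Mice (five per treatment group, five groups) infected intraperitoneally with about 10⁵ cells of Strep. pyogenes C 203, about 100× the LD50. ED50 (mg/kg) was calculated from the percentage of mice surviving at each dose on day 7.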

Streptococcus pyogenes [4] = assay: In vivo effective dose given perorally to mice infected with Streptococcus pyogenes C 203; conditions: po; method in brief: as §1
Streptococcus pyogenes [5] = assay: In vitro minimum inhibitory concentration against Streptococcus pyogenes C 203
Streptococcus pneumoniae = assay: In vitro minimum inhibitory concentration against Streptococcus pneumoniae UC41

Row | Structure (SMILES) | MIC [1] | MIC [2] | MIC (Staphylococcus aureus) | MIC (Enterococcus faecalis) | ED50 (Streptococcus pyogenes [3]) | ED50 (Streptococcus pyogenes [4]) | MIC (Streptococcus pyogenes [5]) | MIC (Streptococcus pneumoniae)
1 | CCNCCCNC(=O)[C@H]1NC(=O)[C@H]2NC(=O)[C@H](NC(=O)[C@@H]3NC(=O)[C@H]4NC(=O)[C@@H](Cc5ccc(c(Cl)c5)Oc5cc3cc(c5O[C@@H]3O[C@@H](CO)[C@@H](O)[C@H](O)[C@@H]3NC(=O)CCCCCCC(C)C)Oc3ccc(cc3Cl)[C@H]2O[C@@H]2O[C@@H](CO)[C@@H](O)[C@H](O)[C@@H]2NC(C)=O)NC(=O)[C@H](N)c2ccc(O)c(c2)Oc2cc(O)cc4c2)c2ccc(O)c(c2)-c2c(O[C@H]3O[C@H](CO)[C@@H](O)[C@@H](O)[C@@H]3O)cc(O)cc21 | 0.06 µg/mL (≈ 0.0306 µM) | 0.12 µg/mL (≈ 0.0611 µM) | 0.12 µg/mL (≈ 0.0611 µM) | 0.12 µg/mL (≈ 0.0611 µM) | 0.1 mg/kg | 112 mg/kg | 0.06 µg/mL (≈ 0.0306 µM) | 0.12 µg/mL (≈ 0.0611 µM)
2 | CC(=O)N[C@@H]1[C@H](O[C@@H]2c3ccc(c(Cl)c3)Oc3cc4cc(c3O[C@@H]3O[C@@H](CO)[C@@H](O)[C@H](O)[C@@H]3NC(=O)CCCCCCC(C)C)Oc3ccc(cc3Cl)C[C@H]3NC(=O)[C@H](N)c5ccc(O)c(c5)Oc5cc(O)cc(c5)[C@H](NC3=O)C(=O)N[C@H]4C(=O)N[C@H]3C(=O)N[C@@H]2C(=O)N[C@H](C(=O)NCCCCN(C)C)c2cc(O)cc(O[C@H]4O[C@H](CO)[C@@H](O)[C@@H](O)[C@@H]4O)c2-c2cc3ccc2O)O[C@@H](CO)[C@@H](O)[C@@H]1O | 0.06 µg/mL (≈ 0.0303 µM) | 0.25 µg/mL (≈ 0.126 µM) | 0.12 µg/mL (≈ 0.0607 µM) | 0.12 µg/mL (≈ 0.0607 µM) | 0.1 mg/kg | 90 mg/kg | 0.06 µg/mL (≈ 0.0303 µM) | 0.12 µg/mL (≈ 0.0607 µM)
3 | CNCCN(C)C(=O)[C@H]1NC(=O)[C@H]2NC(=O)[C@H](NC(=O)[C@@H]3NC(=O)[C@H]4NC(=O)[C@@H](Cc5ccc(c(Cl)c5)Oc5cc3cc(c5O[C@@H]3O[C@@H](CO)[C@@H](O)[C@H](O)[C@@H]3NC(=O)CCCCCCC(C)C)Oc3ccc(cc3Cl)[C@H]2O[C@@H]2O[C@@H](CO)[C@@H](O)[C@H](O)[C@@H]2NC(C)=O)NC(=O)[C@H](N)c2ccc(O)c(c2)Oc2cc(O)cc4c2)c2ccc(O)c(c2)-c2c(O[C@H]3O[C@H](CO)[C@@H](O)[C@@H](O)[C@@H]3O)cc(O)cc21 | 0.06 µg/mL (≈ 0.0308 µM) | 1 µg/mL (≈ 0.513 µM) | 0.12 µg/mL (≈ 0.0615 µM) | 0.12 µg/mL (≈ 0.0615 µM) | 0.1 mg/kg | 72 mg/kg | 0.06 µg/mL (≈ 0.0308 µM) | 0.12 µg/mL (≈ 0.0615 µM)
4 | CC(=O)N[C@@H]1[C@H](O[C@@H]2c3ccc(c(Cl)c3)Oc3cc4cc(c3O[C@@H]3O[C@@H](CO)[C@@H](O)[C@H](O)[C@@H]3NC(=O)CCCCCCC(C)C)Oc3ccc(cc3Cl)C[C@H]3NC(=O)[C@H](N)c5ccc(O)c(c5)Oc5cc(O)cc(c5)[C@H](NC3=O)C(=O)N[C@H]4C(=O)N[C@H]3C(=O)N[C@@H]2C(=O)N[C@H](C(=O)NCCCCCN(C)C)c2cc(O)cc(O[C@H]4O[C@H](CO)[C@@H](O)[C@@H](O)[C@@H]4O)c2-c2cc3ccc2O)O[C@@H](CO)[C@@H](O)[C@@H]1O | 0.12 µg/mL (≈ 0.0602 µM) | 0.5 µg/mL (≈ 0.251 µM) | 0.12 µg/mL (≈ 0.0602 µM) | 0.12 µg/mL (≈ 0.0602 µM) | 0.12 mg/kg | 112 mg/kg | 0.06 µg/mL (≈ 0.0301 µM) | 0.06 µg/mL (≈ 0.0301 µM)
5 | CC(=O)N[C@@H]1[C@H](O[C@@H]2c3ccc(c(Cl)c3)Oc3cc4cc(c3O[C@@H]3O[C@@H](CO)[C@@H](O)[C@H](O)[C@@H]3NC(=O)CCCCCCC(C)C)Oc3ccc(cc3Cl)C[C@H]3NC(=O)[C@H](N)c5ccc(O)c(c5)Oc5cc(O)cc(c5)[C@H](NC3=O)C(=O)N[C@H]4C(=O)N[C@H]3C(=O)N[C@@H]2C(=O)N[C@H](C(=O)NCCN(C)C)c2cc(O)cc(O[C@H]4O[C@H](CO)[C@@H](O)[C@@H](O)[C@@H]4O)c2-c2cc3ccc2O)O[C@@H](CO)[C@@H](O)[C@@H]1O | 0.06 µg/mL (≈ 0.0308 µM) | 0.12 µg/mL (≈ 0.0615 µM) | 0.12 µg/mL (≈ 0.0615 µM) | 0.12 µg/mL (≈ 0.0615 µM) | 0.09 mg/kg | 140 mg/kg | 0.06 µg/mL (≈ 0.0308 µM) | 0.06 µg/mL (≈ 0.0308 µM)
6 | CCN(CC)CCCNC(=O)[C@H]1NC(=O)[C@H]2NC(=O)[C@H](NC(=O)[C@@H]3NC(=O)[C@H]4NC(=O)[C@@H](Cc5ccc(c(Cl)c5)Oc5cc3cc(c5O[C@@H]3O[C@@H](CO)[C@@H](O)[C@H](O)[C@@H]3NC(=O)CCCCCCC(C)C)Oc3ccc(cc3Cl)[C@H]2O[C@@H]2O[C@@H](CO)[C@@H](O)[C@H](O)[C@@H]2NC(C)=O)NC(=O)[C@H](N)c2ccc(O)c(c2)Oc2cc(O)cc4c2)c2ccc(O)c(c2)-c2c(O[C@H]3O[C@H](CO)[C@@H](O)[C@@H](O)[C@@H]3O)cc(O)cc21 | 0.12 µg/mL (≈ 0.0602 µM) | 0.12 µg/mL (≈ 0.0602 µM) | 0.12 µg/mL (≈ 0.0602 µM) | 0.12 µg/mL (≈ 0.0602 µM) | 0.05 mg/kg | 90 mg/kg | 0.06 µg/mL (≈ 0.0301 µM) | 0.06 µg/mL (≈ 0.0301 µM)
7 | CC(=O)N[C@@H]1[C@H](O[C@@H]2c3ccc(c(Cl)c3)Oc3cc4cc(c3O[C@@H]3O[C@@H](CO)[C@@H](O)[C@H](O)[C@@H]3NC(=O)CCCCCCC(C)C)Oc3ccc(cc3Cl)C[C@H]3NC(=O)[C@H](N)c5ccc(O)c(c5)Oc5cc(O)cc(c5)[C@H](NC3=O)C(=O)N[C@H]4C(=O)N[C@H]3C(=O)N[C@@H]2C(=O)N[C@H](C(=O)NCCCN)c2cc(O)cc(O[C@H]4O[C@H](CO)[C@@H](O)[C@@H](O)[C@@H]4O)c2-c2cc3ccc2O)O[C@@H](CO)[C@@H](O)[C@@H]1O | 0.06 µg/mL (≈ 0.031 µM) | 0.12 µg/mL (≈ 0.062 µM) | 0.12 µg/mL (≈ 0.062 µM) | 0.12 µg/mL (≈ 0.062 µM) | 0.08 mg/kg | 89.6 mg/kg | 0.03 µg/mL (≈ 0.0155 µM) | 0.12 µg/mL (≈ 0.062 µM)
8 | CC(=O)N[C@@H]1[C@H](O[C@@H]2c3ccc(c(Cl)c3)Oc3cc4cc(c3O[C@@H]3O[C@@H](CO)[C@@H](O)[C@H](O)[C@@H]3NC(=O)CCCCCCC(C)C)Oc3ccc(cc3Cl)C[C@H]3NC(=O)[C@H](N)c5ccc(O)c(c5)Oc5cc(O)cc(c5)[C@H](NC3=O)C(=O)N[C@H]4C(=O)N[C@H]3C(=O)N[C@@H]2C(=O)N[C@H](C(=O)NCCCN2CCOCC2)c2cc(O)cc(O[C@H]4O[C@H](CO)[C@@H](O)[C@@H](O)[C@@H]4O)c2-c2cc3ccc2O)O[C@@H](CO)[C@@H](O)[C@@H]1O | 0.12 µg/mL (≈ 0.0598 µM) | 0.5 µg/mL (≈ 0.249 µM) | 0.12 µg/mL (≈ 0.0598 µM) | 0.12 µg/mL (≈ 0.0598 µM) | 0.18 mg/kg | > 300 mg/kg | 0.06 µg/mL (≈ 0.0299 µM) | 0.06 µg/mL (≈ 0.0299 µM)
9 | CCN1CCCC1CNC(=O)[C@H]1NC(=O)[C@H]2NC(=O)[C@H](NC(=O)[C@@H]3NC(=O)[C@H]4NC(=O)[C@@H](Cc5ccc(c(Cl)c5)Oc5cc3cc(c5O[C@@H]3O[C@@H](CO)[C@@H](O)[C@H](O)[C@@H]3NC(=O)CCCCCCC(C)C)Oc3ccc(cc3Cl)[C@H]2O[C@@H]2O[C@@H](CO)[C@@H](O)[C@H](O)[C@@H]2NC(C)=O)NC(=O)[C@H](N)c2ccc(O)c(c2)Oc2cc(O)cc4c2)c2ccc(O)c(c2)-c2c(O[C@H]3O[C@H](CO)[C@@H](O)[C@@H](O)[C@@H]3O)cc(O)cc21 (stereo partly specified) | 0.06 µg/mL (≈ 0.0302 µM) | 0.12 µg/mL (≈ 0.0603 µM) | 0.12 µg/mL (≈ 0.0603 µM) | 0.12 µg/mL (≈ 0.0603 µM) | 0.1 mg/kg | 140 mg/kg | 0.06 µg/mL (≈ 0.0302 µM) | 0.06 µg/mL (≈ 0.0302 µM)
10 | CC(=O)N[C@@H]1[C@H](O[C@@H]2c3ccc(c(Cl)c3)Oc3cc4cc(c3O[C@@H]3O[C@@H](CO)[C@@H](O)[C@H](O)[C@@H]3NC(=O)CCCCCCC(C)C)Oc3ccc(cc3Cl)C[C@H]3NC(=O)[C@H](N)c5ccc(O)c(c5)Oc5cc(O)cc(c5)[C@H](NC3=O)C(=O)N[C@H]4C(=O)N[C@H]3C(=O)N[C@@H]2C(=O)N[C@H](C(=O)NCCCCCCCN(C)C)c2cc(O)cc(O[C@H]4O[C@H](CO)[C@@H](O)[C@@H](O)[C@@H]4O)c2-c2cc3ccc2O)O[C@@H](CO)[C@@H](O)[C@@H]1O | 0.12 µg/mL (≈ 0.0594 µM) | 0.5 µg/mL (≈ 0.248 µM) | 0.12 µg/mL (≈ 0.0594 µM) | 0.12 µg/mL (≈ 0.0594 µM) | 0.18 mg/kg | > 300 mg/kg | 0.06 µg/mL (≈ 0.0297 µM) | 0.12 µg/mL (≈ 0.0594 µM)
11 | CC(=O)N[C@@H]1[C@H](O[C@@H]2c3ccc(c(Cl)c3)Oc3cc4cc(c3O[C@@H]3O[C@@H](CO)[C@@H](O)[C@H](O)[C@@H]3NC(=O)CCCCCCC(C)C)Oc3ccc(cc3Cl)C[C@H]3NC(=O)[C@H](N)c5ccc(O)c(c5)Oc5cc(O)cc(c5)[C@H](NC3=O)C(=O)N[C@H]4C(=O)N[C@H]3C(=O)N[C@@H]2C(=O)N[C@H](C(=O)NCc2ccccn2)c2cc(O)cc(O[C@H]4O[C@H](CO)[C@@H](O)[C@@H](O)[C@@H]4O)c2-c2cc3ccc2O)O[C@@H](CO)[C@@H](O)[C@@H]1O | 0.12 µg/mL (≈ 0.0609 µM) | 8 µg/mL (≈ 4.06 µM) | 0.12 µg/mL (≈ 0.0609 µM) | 0.12 µg/mL (≈ 0.0609 µM) | 0.08 mg/kg | 139 mg/kg | 0.06 µg/mL (≈ 0.0305 µM) | 0.06 µg/mL (≈ 0.0305 µM)
12 | CC(=O)N[C@@H]1[C@H](O[C@@H]2c3ccc(c(Cl)c3)Oc3cc4cc(c3O[C@@H]3O[C@@H](CO)[C@@H](O)[C@H](O)[C@@H]3NC(=O)CCCCCCC(C)C)Oc3ccc(cc3Cl)C[C@H]3NC(=O)[C@H](N)c5ccc(O)c(c5)Oc5cc(O)cc(c5)[C@H](NC3=O)C(=O)N[C@H]4C(=O)N[C@H]3C(=O)N[C@@H]2C(=O)N[C@H](C(=O)NCCCCCCN)c2cc(O)cc(O[C@H]4O[C@H](CO)[C@@H](O)[C@@H](O)[C@@H]4O)c2-c2cc3ccc2O)O[C@@H](CO)[C@@H](O)[C@@H]1O | 0.06 µg/mL (≈ 0.0303 µM) | 0.12 µg/mL (≈ 0.0607 µM) | 0.12 µg/mL (≈ 0.0607 µM) | 0.12 µg/mL (≈ 0.0607 µM) | 0.14 mg/kg | > 300 mg/kg | 0.06 µg/mL (≈ 0.0303 µM) | 0.12 µg/mL (≈ 0.0607 µM)
